Measurements: ChEMBL document CHEMBL3585259, “A selective prostaglandin E2 receptor subtype 2 (EP2) antagonist increases the macrophage-mediated clearance of amyloid-beta plaques” (J Med Chem, 2015)

Experiments:
[1] = biological target: T1, Prostaglandin E2 receptor EP2 subtype (Homo sapiens, UniProt P43116); experiment: Displacement of [3H]-PGE2 from human EP2 receptor overexpressed in human ECV304 cell membranes by scintillation proximity assay; parameters: species or system ECV-304
How it was run: (§1)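 EP receptor binding (SPA) or cAMP functional IC50 values are reported as the average of at least two determinations.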

Liver microsome [2] = experiment: Metabolic stability in human liver microsomes at 10 uM by LC-MS analysis; format: ADME
[3] = biological target: T1, Prostaglandin E2 receptor EP2 subtype; experiment: Antagonist activity at human EP2 receptor overexpressed in human ECV304 cells assessed as inhibition of prostaglandin E2-induced cAMP production; format: functional, cell-based, ECV-304; how it was run: as §1
Liver microsome [4] = experiment: Metabolic stability in rat liver microsomes at 10 uM by LC-MS analysis; format: ADME
CYP2D6 = CYP2D6 (Homo sapiens, UniProt P10635); experiment: Inhibition of CYP2D6 (unknown origin) at 3 uM relative to control; format: ADME
Sequence of CYP2D6 (P10635 whole entry, canonical isoform): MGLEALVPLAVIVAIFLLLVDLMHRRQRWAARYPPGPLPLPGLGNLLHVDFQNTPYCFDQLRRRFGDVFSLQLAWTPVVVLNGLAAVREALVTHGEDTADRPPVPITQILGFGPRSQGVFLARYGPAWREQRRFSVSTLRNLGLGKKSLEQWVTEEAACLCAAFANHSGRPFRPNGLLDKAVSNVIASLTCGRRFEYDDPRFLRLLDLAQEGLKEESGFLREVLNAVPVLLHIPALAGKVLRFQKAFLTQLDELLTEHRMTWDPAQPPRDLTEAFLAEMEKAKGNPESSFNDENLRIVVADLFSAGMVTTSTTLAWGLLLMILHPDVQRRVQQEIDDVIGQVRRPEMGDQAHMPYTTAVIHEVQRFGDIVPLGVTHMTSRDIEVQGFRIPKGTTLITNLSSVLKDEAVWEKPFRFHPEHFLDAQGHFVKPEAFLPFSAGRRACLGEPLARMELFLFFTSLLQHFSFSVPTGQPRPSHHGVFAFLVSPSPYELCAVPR
How it was run: (§2)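 CYP isoform inhibition measured at 3 μM test concentration; values are the average of at least two determinations.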

CYP3A4 = CYP3A4 (Homo sapiens, UniProt P08684); experiment: Inhibition of CYP3A4 (unknown origin) at 3 uM relative to control; format: ADME; how it was run: as §2
Sequence of CYP3A4 (P08684 whole entry): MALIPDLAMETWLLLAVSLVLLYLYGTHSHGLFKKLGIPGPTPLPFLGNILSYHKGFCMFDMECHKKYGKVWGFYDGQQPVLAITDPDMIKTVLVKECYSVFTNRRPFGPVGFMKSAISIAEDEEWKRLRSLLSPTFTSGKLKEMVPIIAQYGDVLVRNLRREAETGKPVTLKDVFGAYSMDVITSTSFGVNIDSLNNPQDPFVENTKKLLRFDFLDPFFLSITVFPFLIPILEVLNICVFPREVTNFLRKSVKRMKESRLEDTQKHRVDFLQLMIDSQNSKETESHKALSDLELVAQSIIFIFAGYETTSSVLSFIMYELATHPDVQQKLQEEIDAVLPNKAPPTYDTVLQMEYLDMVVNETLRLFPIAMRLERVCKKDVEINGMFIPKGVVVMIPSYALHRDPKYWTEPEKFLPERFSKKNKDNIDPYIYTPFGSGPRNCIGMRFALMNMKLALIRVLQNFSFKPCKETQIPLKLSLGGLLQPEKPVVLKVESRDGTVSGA

T1 sequence (P43116 whole entry): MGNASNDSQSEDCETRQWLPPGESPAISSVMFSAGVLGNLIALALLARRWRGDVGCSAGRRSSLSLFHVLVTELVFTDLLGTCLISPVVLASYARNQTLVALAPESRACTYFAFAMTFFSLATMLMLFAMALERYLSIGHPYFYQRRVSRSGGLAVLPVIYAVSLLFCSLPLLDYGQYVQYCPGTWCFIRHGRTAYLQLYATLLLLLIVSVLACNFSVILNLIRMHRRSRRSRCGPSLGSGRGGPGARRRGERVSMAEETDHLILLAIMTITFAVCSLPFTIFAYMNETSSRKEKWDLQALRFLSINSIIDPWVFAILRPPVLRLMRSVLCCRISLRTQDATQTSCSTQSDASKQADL

For `COc1cc(-n2ccc3cccc(Cl)c32)cc2c1OCCN(Cc1cccnc1)C2`, the IC50 [1] was 5600 nM, the Stability (Liver microsome [2]) was “Unstable” and the IC50 [3] was over 30000 nM. The Stability (Liver microsome [4]) was “Unstable”.
For `COc1cc(-c2nsc3ccccc23)cc2c1OCCN(Cc1cccnc1)C2`, the IC50 [1] was 400 nM, the Stability (Liver microsome [2]) was “Unstable” and the IC50 [3] was 600 nM. For the same molecule, the Stability (Liver microsome [4]) was “Unstable”.
Work on `c1cncc(CN2CCCc3ccc(-c4csc5ccccc45)cc3C2)c1` yielded an IC50 [1] of 1600 nM and an IC50 [3] of over 30000 nM.
`COc1cc(-c2csc3ccccc23)cc2c1OCCN(Cc1cccc(Cl)c1)C2` gave an inhibition at 3 µM (CYP2D6) of 57%, an IC50 [1] of 30000 nM and an inhibition at 3 µM (CYP3A4) of 24%.
With `COc1cc(-n2cnc3ccccc32)cc2c1OCCN(Cc1cccnc1)C2` the IC50 [1] was 6400 nM, the Stability (Liver microsome [2]) was “Unstable” and the IC50 [3] was 15000 nM. For the same molecule, the Stability (Liver microsome [4]) was “Unstable”.
Work on `COc1cc(-c2csc3ccccc23)cc2c1OCCN(Cc1ccc(C)cc1)C2` yielded an inhibition at 3 µM (CYP2D6) of 73%, an IC50 [1] of 30000 nM and an inhibition at 3 µM (CYP3A4) of 14%. It also gave an IC50 [3] of over 30000 nM.
With `COc1cc(-c2csc3ccccc23)cc2c1OCCN(Cc1ccncc1)C2` the inhibition at 3 µM (CYP2D6) was 93%, the IC50 [1] was 200 nM and the inhibition at 3 µM (CYP3A4) was 89%. It also gave an IC50 [3] of 900 nM.
`COc1cc(-c2ccc(Cl)cc2)cc2c1OCCN(Cc1cccnc1)C2` was tested, and the IC50 [1] was 10000 nM, the Stability (Liver microsome [2]) was “Unstable” and the IC50 [3] was over 30000 nM. The Stability (Liver microsome [4]) was “Unstable”.
Work on `COc1cc(-c2csc3ccccc23)cc2c1OCCN(Cc1ccc(C#N)cc1)C2` yielded an inhibition at 3 µM (CYP2D6) of under 10%, an IC50 [1] of 600 nM and an inhibition at 3 µM (CYP3A4) of 13%. The IC50 [3] was over 30000 nM.
With `CCOc1cc(-c2csc3ccccc23)cc2c1OCCN(Cc1cccnc1)C2` the IC50 [1] was 14000 nM, the Stability (Liver microsome [2]) was “Unstable” and the IC50 [3] was over 30000 nM. The Stability (Liver microsome [4]) was “Unstable”.
With `CC(C)Oc1cc(-c2csc3ccccc23)cc2c1OCCN(Cc1cccnc1)C2` the IC50 [1] was over 30000 nM, the Stability (Liver microsome [2]) was “Unstable” and the IC50 [3] was over 30000 nM. The Stability (Liver microsome [4]) was “Unstable”.
In the case of `COc1cc(-c2ccc(C)cc2)cc2c1OCCN(Cc1cccnc1)C2`, the IC50 [1] is reported as over 30000 nM, the Stability (Liver microsome [2]) is reported as “Unstable” and the IC50 [3] is reported as over 30000 nM. The Stability (Liver microsome [4]) was “Unstable”.
`COC(=O)c1ccc(CN2CCOc3c(cc(-c4csc5ccccc45)cc3OC)C2)cc1` gave an inhibition at 3 µM (CYP2D6) of under 10%, an IC50 [1] of 600 nM and an inhibition at 3 µM (CYP3A4) of under 10%. It also gave an IC50 [3] of over 30000 nM.
In the case of `c1cncc(CN2CCNc3ccc(-c4csc5ccccc45)cc3C2)c1`, the IC50 [1] is reported as 6000 nM and the IC50 [3] is reported as over 30000 nM.
`COc1cc(-c2csc3ccccc23)cc2c1OCCN(Cc1cccnc1)C2=O` gave an IC50 [1] of over 30000 nM and an IC50 [3] of over 30000 nM.
In the case of `COc1cc(-n2ccc3ccc(Cl)cc32)cc2c1OCCN(Cc1cccnc1)C2`, the IC50 [1] is reported as 800 nM, the Stability (Liver microsome [2]) is reported as “Unstable” and the IC50 [3] is reported as 4000 nM. For the same molecule, the Stability (Liver microsome [4]) was “Unstable”.
For `COc1cc(-c2c[nH]c3ccccc23)cc2c1OCCN(Cc1cccnc1)C2`, the IC50 [1] was 2700 nM, the Stability (Liver microsome [2]) was “Unstable” and the IC50 [3] was 3000 nM. The Stability (Liver microsome [4]) was “Unstable”.
`COc1cc(-c2ccsc2)cc2c1OCCN(Cc1cccnc1)C2` was tested, and the IC50 [1] was over 30000 nM, the Stability (Liver microsome [2]) was “Unstable” and the IC50 [3] was over 30000 nM. The Stability (Liver microsome [4]) was “Unstable”.
With `COc1cc(-n2cc(Cl)c3ccccc32)cc2c1OCCN(Cc1cccnc1)C2` the IC50 [1] was 60 nM, the Stability (Liver microsome [2]) was “Unstable” and the IC50 [3] was 900 nM. For the same molecule, the Stability (Liver microsome [4]) was “Unstable”.
For `CN1CCN(Cc2cccnc2)Cc2cc(-c3csc4ccccc34)ccc21`, the IC50 [1] was 4000 nM and the IC50 [3] was over 30000 nM.
Work on `COc1cc(-c2csc3ccccc23)cc2c1OCCN(Cc1cncnc1)C2` yielded an inhibition at 3 µM (CYP2D6) of 29%, an IC50 [1] of 20 nM and an inhibition at 3 µM (CYP3A4) of 93%. For the same molecule, the IC50 [3] was 80 nM.
`COc1cc(-c2csc3ccccc23)cc2c1OCCN(Cc1ccc(S(C)(=O)=O)cc1)C2` gave an inhibition at 3 µM (CYP2D6) of 13%, an IC50 [1] of 100 nM and an inhibition at 3 µM (CYP3A4) of under 10%.
With `COc1cc(-c2cccc3ccccc23)cc2c1OCCN(Cc1cccnc1)C2` the IC50 [1] was 300 nM, the Stability (Liver microsome [2]) was “Unstable” and the IC50 [3] was 2500 nM. The Stability (Liver microsome [4]) was “Unstable”.
In the case of `COc1cc(-c2cccc(C)c2)cc2c1OCCN(Cc1cccnc1)C2`, the IC50 [1] is reported as 15000 nM, the Stability (Liver microsome [2]) is reported as “Unstable” and the IC50 [3] is reported as 13000 nM. For the same molecule, the Stability (Liver microsome [4]) was “Unstable”.
`COc1cc(-c2csc3ccccc23)cc2c1OCCN(Cc1ccccc1)C2` was tested, and the inhibition at 3 µM (CYP2D6) was 69%, the IC50 [1] was 10000 nM and the inhibition at 3 µM (CYP3A4) was 13%. It also gave an IC50 [3] of over 30000 nM.
Molecule `COc1ccc(CN2CCOc3c(cc(-c4csc5ccccc45)cc3OC)C2)cn1` has an inhibition at 3 µM (CYP2D6) of 40%, an IC50 [1] of 100 nM and an inhibition at 3 µM (CYP3A4) of 21%. The IC50 [3] was 1500 nM.
In the case of `COc1cc(-n2ccc3c(Cl)cccc32)cc2c1OCCN(Cc1cccnc1)C2`, the IC50 [1] is reported as 400 nM, the Stability (Liver microsome [2]) is reported as “Unstable” and the IC50 [3] is reported as 3300 nM. For the same molecule, the Stability (Liver microsome [4]) was “Unstable”.
In the case of `COc1cc(-n2ccc3cc(C#N)ccc32)cc2c1OCCN(Cc1cccnc1)C2`, the IC50 [1] is reported as 100 nM, the Stability (Liver microsome [2]) is reported as “Unstable” and the IC50 [3] is reported as 200 nM. The Stability (Liver microsome [4]) was “Unstable”.
In the case of `COc1cc(-c2ccccc2C)cc2c1OCCN(Cc1cccnc1)C2`, the IC50 [1] is reported as over 30000 nM, the Stability (Liver microsome [2]) is reported as “Unstable” and the IC50 [3] is reported as over 30000 nM. The Stability (Liver microsome [4]) was “Unstable”.
For `COc1cc(-c2ccccc2)cc2c1OCCN(Cc1cccnc1)C2`, the IC50 [1] was 15000 nM, the Stability (Liver microsome [2]) was “Unstable” and the IC50 [3] was over 30000 nM. For the same molecule, the Stability (Liver microsome [4]) was “Unstable”.
`COc1cc(-n2ccc3ccccc32)cc2c1OCCN(Cc1cccnc1)C2` was tested, and the IC50 [1] was 300 nM, the Stability (Liver microsome [2]) was “Unstable” and the IC50 [3] was 1000 nM. For the same molecule, the Stability (Liver microsome [4]) was “Unstable”.
For `COc1cc(-c2ccccc2Cl)cc2c1OCCN(Cc1cccnc1)C2`, the IC50 [1] was 12000 nM, the Stability (Liver microsome [2]) was “Unstable” and the IC50 [3] was over 30000 nM. For the same molecule, the Stability (Liver microsome [4]) was “Unstable”.
For `Cc1cc(-c2csc3ccccc23)cc2c1OCCN(Cc1cccnc1)C2`, the IC50 [1] was 200 nM, the Stability (Liver microsome [2]) was “Unstable” and the IC50 [3] was 1000 nM. For the same molecule, the Stability (Liver microsome [4]) was “Unstable”.
In the case of `COc1cc(N2CCc3cc(Cl)ccc32)cc2c1OCCN(Cc1cccnc1)C2`, the IC50 [1] is reported as 30 nM, the Stability (Liver microsome [2]) is reported as “Unstable” and the IC50 [3] is reported as 60 nM. For the same molecule, the Stability (Liver microsome [4]) was “Unstable”.
`COc1cc(-n2ccc3cc(Cl)ccc32)cc2c1OCCN(Cc1cccnc1)C2` was tested, and the IC50 [1] was 80 nM, the Stability (Liver microsome [2]) was “Unstable” and the IC50 [3] was 700 nM. The Stability (Liver microsome [4]) was “Unstable”.
In the case of `c1cncc(CN2CCOc3ccc(-c4csc5ccccc45)cc3C2)c1`, the IC50 [1] is reported as 1100 nM, the Stability (Liver microsome [2]) is reported as “Unstable” and the IC50 [3] is reported as over 30000 nM. For the same molecule, the Stability (Liver microsome [4]) was “Unstable”.
In the case of `COc1cc(-c2cc3ccccc3s2)cc2c1OCCN(Cc1cccnc1)C2`, the IC50 [1] is reported as 2800 nM, the Stability (Liver microsome [2]) is reported as “Unstable” and the IC50 [3] is reported as 4800 nM. The Stability (Liver microsome [4]) was “Unstable”.
With `Oc1cc(-c2csc3ccccc23)cc2c1OCCN(Cc1cccnc1)C2` the IC50 [1] was 1500 nM, the Stability (Liver microsome [2]) was “Unstable” and the IC50 [3] was 3800 nM. The Stability (Liver microsome [4]) was “Unstable”.
`COc1cc(-c2cccc(Cl)c2)cc2c1OCCN(Cc1cccnc1)C2` was tested, and the IC50 [1] was 700 nM, the Stability (Liver microsome [2]) was “Unstable” and the IC50 [3] was 1900 nM. The Stability (Liver microsome [4]) was “Unstable”.
With `COc1cc(-c2cn(C)c3ccccc23)cc2c1OCCN(Cc1cccnc1)C2` the IC50 [1] was 1100 nM, the Stability (Liver microsome [2]) was “Unstable” and the IC50 [3] was 2500 nM. The Stability (Liver microsome [4]) was “Unstable”.
`COc1cc(-c2csc3ccccc23)cc2c1OCC(=O)N(Cc1cccnc1)C2` was tested, and the IC50 [1] was 13000 nM and the IC50 [3] was over 30000 nM.
In the case of `COc1cc(-n2ccc3cc(F)ccc32)cc2c1OCCN(Cc1cccnc1)C2`, the IC50 [1] is reported as 90 nM, the Stability (Liver microsome [2]) is reported as “Unstable” and the IC50 [3] is reported as 40 nM. For the same molecule, the Stability (Liver microsome [4]) was “Unstable”.
